Measured values as given in ChEMBL document CHEMBL1124067, “Design of potent cyclic gonadotropin releasing hormone antagonists” (J Med Chem, 1988).
“And” between values parts separate entries of the source, which are not always exact repeats. Identical values can stand only once. Positions of bridges follow the written chain, without caps; N, C: chain ends. Non-standard residues stand in square brackets, D forms with d. Residues, ends and D or L forms follow the SMILES beside them. dPhe(4-Cl) = N[C@H](Cc1ccc(Cl)cc1)C(=O)O; dPhe(4-F) = N[C@H](Cc1ccc(F)cc1)C(=O)O; d2Nal = N[C@H](Cc1ccc2ccccc2c1)C(=O)O; d3Pal = N[C@H](Cc1cccnc1)C(=O)O; ΔPro = O=C(O)[C@@H]1C=CCN1; Dap = NC[C@H](N)C(=O)O

Legend:
Rattus norvegicus [1] = test: In vivo antiovulatory assay (AOA) carried out in rats injected sc; type: functional
In short: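 Antiovulatory assay following Corbin and Beattie. Cycling rats injected sc at noon on proestrus with peptide dissolved in saline (200 μL). Dose in micrograms; read-out is the number of rats ovulating out of the total.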

[2] = target: T1, Gonadotropin-releasing hormone receptor (Rattus norvegicus, UniProt P30969); test: Inhibitory binding constant for Gonadotropin-releasing hormone receptor
T1 sequence (P30969 whole entry): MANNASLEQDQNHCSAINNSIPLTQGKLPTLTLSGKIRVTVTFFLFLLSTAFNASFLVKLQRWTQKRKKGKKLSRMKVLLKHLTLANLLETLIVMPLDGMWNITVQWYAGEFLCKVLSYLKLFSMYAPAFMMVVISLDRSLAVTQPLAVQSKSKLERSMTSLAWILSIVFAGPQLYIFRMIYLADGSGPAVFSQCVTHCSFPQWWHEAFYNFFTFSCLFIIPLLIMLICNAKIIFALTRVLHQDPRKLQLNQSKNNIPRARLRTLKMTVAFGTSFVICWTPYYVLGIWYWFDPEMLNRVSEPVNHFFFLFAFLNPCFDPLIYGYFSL

Rattus norvegicus [3] = organism: Rattus norvegicus; test: Effect on GnRH-induced LH secretion in intact male rats at 20 ng of compound; ng of LH/mL; type: functional
Rattus norvegicus [4] = organism: Rattus norvegicus; test: Effect on GnRH-induced LH secretion in intact male rats at 50 ng of compound; ng of LH/mL; type: functional
Rattus norvegicus [5] = test: Effect of oral administration of compound (3 mg) on LH secretion by castrated male rats; ng of LH/mL; type: functional
In short: (§1)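 Adult Sprague-Dawley male rats, castrated under light ether anesthesia 7-10 days before assay. Peptide dissolved in 2 N HOAc, then diluted in 0.1% BSA-0.04 M phosphate buffer pH 7.4. Given by gavage tube (0.5 mL) under ether. Blood sampled before treatment and 5 h after. Plasma LH in ng/mL, mean ± SEM, five rats per treatment.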

Rattus norvegicus [6] = test: Effect of oral administration of compound (1 mg) on LH secretion by castrated male rats; ng of LH/mL; type: functional; in short: as §1
[7] = target: T2, Gonadotropin-releasing hormone receptor (Rattus norvegicus) (UniProt P30969); test: Inhibition of GnRH-stimulated LH secretion by cultured dispersed anterior pituitary cells; type: functional, cell-based; conditions: Pituitary gland cell
T2 sequence (whole entry): T1 sequence (P30969 whole entry)
In short: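 Cultured dispersed anterior pituitary cells. Antagonist inhibition of GnRH-stimulated LH secretion measured. Potency expressed relative to the standard [Ac-Δ3Pro1,DFpa2,DTrp3,6]GnRH (=1), with confidence range in parentheses.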

With `CC(=O)N[C@H](Cc1ccc2ccccc2c1)C(=O)N[C@H](Cc1ccc(Cl)cc1)C(=O)N[C@H](Cc1cccnc1)C(=O)N[C@H]1CCC(=O)NC[C@@H](C(N)=O)NC(=O)[C@@H]2CCCN2C(=O)[C@H](CCCNC(=N)N)NC(=O)[C@H](CC(C)C)NC(=O)[C@@H](Cc2cccnc2)NC(=O)[C@H](CCCNC(=N)N)NC1=O` [listing 1 of 2 here] the Dose (Rattus norvegicus [1]) was 10 µg and 25 µg.
`CC(=O)N[C@H](Cc1ccc2ccccc2c1)C(=O)N[C@H](Cc1ccc(Cl)cc1)C(=O)N[C@H](Cc1cccnc1)C(=O)N[C@H]1CCC(=O)NC[C@@H](C(N)=O)NC(=O)[C@@H]2CCCN2C(=O)[C@H](CCCNC(=N)N)NC(=O)[C@H](CC(C)C)NC(=O)[C@@H](Cc2cccnc2)NC(=O)[C@H](CCCNC(=N)N)NC1=O` [listing 2 of 2 here] was tested, and the Kd [2] was 1 nM.
Work on `CC(=O)N[C@H](Cc1ccc2ccccc2c1)C(=O)N[C@H](Cc1ccc(Cl)cc1)C(=O)N[C@H](Cc1cccnc1)C(=O)N[C@H]1CSSC[C@@H](C(N)=O)NC(=O)[C@@H]2CCCN2C(=O)[C@H](CCCNC(=N)N)NC(=O)[C@H](CC(C)C)NC(=O)[C@@H](Cc2cccnc2)NC(=O)[C@H](CCCNC(=N)N)NC1=O` (Ac-[d2Nal][dPhe(4-Cl)][d3Pal]CR[d3Pal]LRPC-NH2; disulfide 4-10) yielded a Kd [2] of 0.8 nM.
In the case of `CC(C)C[C@H](NC(=O)CNC(=O)[C@H](Cc1ccc(O)cc1)NC(=O)[C@H](CO)NC(=O)[C@H](Cc1c[nH]c2ccccc12)NC(=O)[C@H](Cc1cnc[nH]1)NC(=O)[C@@H]1CCC(=O)N1)C(=O)N[C@@H](CCCNC(=N)N)C(=O)N1CCC[C@H]1C(=O)NCC(N)=O` [GONADORELIN], the Activity (Rattus norvegicus [3]) is reported as 1.84 and the Activity (Rattus norvegicus [4]) is reported as 2.42.
`CC(=O)N[C@H](Cc1ccc2ccccc2c1)C(=O)N[C@H](Cc1ccc(Cl)cc1)C(=O)N[C@H](Cc1cccnc1)C(=O)N[C@@H](CO)C(=O)N[C@@H](CCCNC(=N)N)C(=O)N[C@H](Cc1cccnc1)C(=O)N[C@@H](CC(C)C)C(=O)N[C@@H](CCCNC(=N)N)C(=O)N1CCC[C@H]1C(=O)N[C@H](C)C(N)=O` (Ac-[d2Nal][dPhe(4-Cl)][d3Pal]SR[d3Pal]LRP[dA]-NH2) [listing 1 of 2 here] gave a Kd [2] of 0.24 nM.
In the case of `CC(=O)N[C@H](Cc1ccc2ccccc2c1)C(=O)N[C@H](Cc1ccc(F)cc1)C(=O)N[C@H](Cc1c[nH]c2ccccc12)C(=O)N[C@H]1CC(=O)NC[C@@H](C(N)=O)NC(=O)[C@@H]2CCCN2C(=O)[C@H](CCCN=C(N)N)NC(=O)[C@H](CC(C)C)NC(=O)[C@@H](CCCN=C(N)N)NC(=O)[C@H](Cc2ccc(O)cc2)NC1=O` (Ac-[d2Nal][dPhe(4-F)][dW]DY[dR]LRP[Dap]-NH2; lactam 4-10), the Dose (Rattus norvegicus [1]) is reported as 1 µg and 2.5 µg.
For `CC(=O)N[C@H](Cc1ccc2ccccc2c1)C(=O)N[C@H](Cc1ccc(Cl)cc1)C(=O)N[C@H](Cc1cccnc1)C(=O)N[C@H]1CNC(=O)C[C@@H](C(N)=O)NC(=O)[C@@H]2CCCN2C(=O)[C@H](CCCNC(=N)N)NC(=O)[C@H](CC(C)C)NC(=O)[C@@H](Cc2cccnc2)NC(=O)[C@H](CCCNC(=N)N)NC1=O` (Ac-[d2Nal][dPhe(4-Cl)][d3Pal][Dap]R[d3Pal]LRPD-NH2; lactam 4-10), the Kd [2] was 4.5 nM and 10 nM.
`CC(=O)N1CC=C[C@H]1C(=O)N[C@H](Cc1ccc(F)cc1)C(=O)N[C@H](Cc1c[nH]c2ccccc12)C(=O)N[C@@H](CO)C(=O)N[C@@H](Cc1ccc(O)cc1)C(=O)N[C@H](Cc1c[nH]c2ccccc12)C(=O)N[C@@H](CC(C)C)C(=O)N[C@@H](CCCNC(=N)N)C(=O)N1CCC[C@H]1C(=O)NCC(N)=O` (Ac-[ΔPro][dPhe(4-F)][dW]SY[dW]LRPG-NH2) gave a Kd [2] of 0.27 nM.
Work on `CC(=O)N[C@H](Cc1ccc2ccccc2c1)C(=O)N[C@H](Cc1ccc(F)cc1)C(=O)N[C@H](Cc1c[nH]c2ccccc12)C(=O)N[C@H]1CCC(=O)NC[C@@H](C(N)=O)NC(=O)[C@@H]2CCCN2C(=O)[C@H](CCCN=C(N)N)NC(=O)[C@H](CC(C)C)NC(=O)[C@@H](CCCN=C(N)N)NC(=O)[C@H](Cc2ccc(O)cc2)NC1=O` yielded a Kd [2] of 1.1 nM.
`CC(=O)NC[C@H](NC(=O)[C@@H](Cc1cccnc1)NC(=O)[C@@H](Cc1ccc(Cl)cc1)NC(=O)[C@@H](Cc1ccc2ccccc2c1)NC(C)=O)C(=O)N[C@@H](CCCN=C(N)N)C(=O)N[C@H](Cc1cccnc1)C(=O)N[C@@H](CC(C)C)C(=O)N[C@@H](CCCN=C(N)N)C(=O)N1CCC[C@H]1C(=O)N[C@@H](CC(N)=O)C(N)=O` [listing 1 of 2 here] was tested, and the Activity (Rattus norvegicus [5]) was 8.22 and the Dose (Rattus norvegicus [1]) was 50 µg.
In the case of `CC(=O)N[C@H](Cc1ccc2ccccc2c1)C(=O)N[C@H](Cc1ccc(F)cc1)C(=O)N[C@H](Cc1c[nH]c2ccccc12)C(=O)N[C@@H](CO)C(=O)N[C@@H](Cc1ccc(O)cc1)C(=O)N[C@H](CCCN=C(N)N)C(=O)N[C@@H](CC(C)C)C(=O)N[C@@H](CCCN=C(N)N)C(=O)N1CCC[C@H]1C(=O)NCC(N)=O` (Ac-[d2Nal][dPhe(4-F)][dW]SY[dR]LRPG-NH2), the Kd [2] is reported as 0.64 nM, the Activity (Rattus norvegicus [6]) is reported as 6.4 and the Dose (Rattus norvegicus [1]) is reported as 1 µg. The Relative potency [7] was 0.6.
`CC(=O)NC[C@H](NC(=O)[C@@H](Cc1cccnc1)NC(=O)[C@@H](Cc1ccc(Cl)cc1)NC(=O)[C@@H](Cc1ccc2ccccc2c1)NC(C)=O)C(=O)N[C@@H](CCCN=C(N)N)C(=O)N[C@H](Cc1cccnc1)C(=O)N[C@@H](CC(C)C)C(=O)N[C@@H](CCCN=C(N)N)C(=O)N1CCC[C@H]1C(=O)N[C@@H](CC(N)=O)C(N)=O` [listing 2 of 2 here] gave a Kd [2] of 1 nM.
In the case of `CC(=O)N[C@H](Cc1ccc2ccccc2c1)C(=O)N[C@H](Cc1ccc(Cl)cc1)C(=O)N[C@H](Cc1cccnc1)C(=O)N[C@@H](CO)C(=O)N[C@@H](CCCNC(=N)N)C(=O)N[C@H](Cc1cccnc1)C(=O)N[C@@H](CC(C)C)C(=O)N[C@@H](CCCNC(=N)N)C(=O)N1CCC[C@H]1C(=O)N[C@H](C)C(N)=O` (Ac-[d2Nal][dPhe(4-Cl)][d3Pal]SR[d3Pal]LRP[dA]-NH2) [listing 2 of 2 here], the Dose (Rattus norvegicus [1]) is reported as 0.5 µg and 1 µg.
For `CC(C)C[C@@H]1NC(=O)[C@@H](CCCN=C(N)N)NC(=O)[C@H](Cc2ccc(O)cc2)NC(=O)[C@@H](NC(=O)[C@@H](Cc2c[nH]c3ccccc23)NC(=O)[C@@H](Cc2ccc(F)cc2)NC(=O)[C@H](N)Cc2ccc3ccccc3c2)CSSC[C@@H](C(N)=O)NC(=O)[C@@H]2CCCN2C(=O)[C@H](CCCN=C(N)N)NC1=O`, the Dose (Rattus norvegicus [1]) was 50 µg and 100 µg.
Compound `CC(=O)N[C@H](Cc1ccc2ccccc2c1)C(=O)N[C@H](Cc1ccc(F)cc1)C(=O)N[C@H](Cc1c[nH]c2ccccc12)C(=O)N[C@H]1CSSC[C@@H](C(N)=O)NC(=O)[C@@H]2CCCN2C(=O)[C@H](CCCN=C(N)N)NC(=O)[C@H](CC(C)C)NC(=O)[C@@H](CCCN=C(N)N)NC(=O)[C@H](Cc2ccc(O)cc2)NC1=O` has a Kd [2] of 6 nM.
`CC(=O)N[C@H](Cc1ccc2ccccc2c1)C(=O)N[C@H](Cc1ccc(F)cc1)C(=O)N[C@H](Cc1c[nH]c2ccccc12)C(=O)N[C@H]1CNC(=O)C[C@@H](C(=O)NCC(N)=O)NC(=O)[C@H](CCCNC(=N)N)NC(=O)[C@H](CC(C)C)NC(=O)[C@@H](CCCNC(=N)N)NC(=O)[C@H](Cc2ccc(O)cc2)NC1=O` showed a Kd [2] of over 100 nM.
`CC(=O)N[C@H](Cc1ccc2ccccc2c1)C(=O)N[C@H](Cc1ccc(F)cc1)C(=O)N[C@H](Cc1c[nH]c2ccccc12)C(=O)N[C@H]1CNC(=O)C[C@@H](C(N)=O)NC(=O)[C@@H]2CCCN2C(=O)[C@H](CCCN=C(N)N)NC(=O)[C@H](CC(C)C)NC(=O)[C@@H](CCCN=C(N)N)NC(=O)[C@H](Cc2ccc(O)cc2)NC1=O` showed a Kd [2] of 10 nM.
`CC(=O)N[C@H](Cc1ccc2ccccc2c1)C(=O)N[C@H](Cc1ccc(Cl)cc1)C(=O)N[C@H](Cc1cccnc1)C(=O)N[C@H]1CC(=O)NC[C@@H](C(N)=O)NC(=O)[C@@H]2CCCN2C(=O)[C@H](CCCNC(=N)N)NC(=O)[C@H](CC(C)C)NC(=O)[C@@H](Cc2cccnc2)NC(=O)[C@H](CCCNC(=N)N)NC1=O` was tested, and the Kd [2] was 1.1 nM.
Compound `CC(=O)N[C@H](Cc1ccc2ccccc2c1)C(=O)N[C@H](Cc1ccc(F)cc1)C(=O)N[C@H](Cc1c[nH]c2ccccc12)C(=O)N[C@H]1CC(=O)NCCC[C@@H](C(N)=O)NC(=O)[C@@H]2CCCN2C(=O)[C@H](CCCN=C(N)N)NC(=O)[C@H](CC(C)C)NC(=O)[C@@H](CCCN=C(N)N)NC(=O)[C@H](Cc2ccc(O)cc2)NC1=O` has a Kd [2] of 41 nM.
For `CC(=O)N[C@H](Cc1ccc2ccccc2c1)C(=O)N[C@H](Cc1ccc(Cl)cc1)C(=O)N[C@H](Cc1cccnc1)C(=O)N[C@H]1CC(=O)NCCC[C@@H](C(N)=O)NC(=O)[C@@H]2CCCN2C(=O)[C@H](CCCNC(=N)N)NC(=O)[C@H](CC(C)C)NC(=O)[C@@H](Cc2cccnc2)NC(=O)[C@H](CCCNC(=N)N)NC1=O`, the Kd [2] was 11 nM.
